Assay results: ChEMBL document CHEMBL5653631, “A Potent and Selective ULK1 Inhibitor Suppresses Autophagy and Sensitizes Cancer Cells to Nutrient Stress” (iScience, 2018)

Experiments:
[1] = molecular target: RAC-beta serine/threonine-protein kinase (Homo sapiens) (UniProt P31751); assay: Inhibition of human recombinant AKT2 at 40 nM in presence of ATP by radiometric assay relative to control
How it was run: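 Panel of 327 recombinant human kinases in radiometric activity assays, each screened in duplicate at a single inhibitor concentration; percent activity remaining relative to vehicle control, percent inhibition taken as 100 minus activity remaining.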

[2] = molecular target: Rho-associated protein kinase 1 (Homo sapiens) (UniProt Q13464); assay: Inhibition of human recombinant ROCK1 at 40 nM in presence of ATP by radiometric assay relative to control
[3] = molecular target: Misshapen-like kinase 1 (Homo sapiens) (UniProt Q8N4C8); assay: Inhibition of human recombinant MINK at 40 nM related to control ULK1
[4] = molecular target: T1, Inhibitor of nuclear factor kappa-B kinase subunit epsilon (Homo sapiens) (UniProt Q14164); assay: Inhibition of human recombinant IKKe at 15 nM in presence of ATP by radiometric assay relative to control
T1 sequence (whole entry): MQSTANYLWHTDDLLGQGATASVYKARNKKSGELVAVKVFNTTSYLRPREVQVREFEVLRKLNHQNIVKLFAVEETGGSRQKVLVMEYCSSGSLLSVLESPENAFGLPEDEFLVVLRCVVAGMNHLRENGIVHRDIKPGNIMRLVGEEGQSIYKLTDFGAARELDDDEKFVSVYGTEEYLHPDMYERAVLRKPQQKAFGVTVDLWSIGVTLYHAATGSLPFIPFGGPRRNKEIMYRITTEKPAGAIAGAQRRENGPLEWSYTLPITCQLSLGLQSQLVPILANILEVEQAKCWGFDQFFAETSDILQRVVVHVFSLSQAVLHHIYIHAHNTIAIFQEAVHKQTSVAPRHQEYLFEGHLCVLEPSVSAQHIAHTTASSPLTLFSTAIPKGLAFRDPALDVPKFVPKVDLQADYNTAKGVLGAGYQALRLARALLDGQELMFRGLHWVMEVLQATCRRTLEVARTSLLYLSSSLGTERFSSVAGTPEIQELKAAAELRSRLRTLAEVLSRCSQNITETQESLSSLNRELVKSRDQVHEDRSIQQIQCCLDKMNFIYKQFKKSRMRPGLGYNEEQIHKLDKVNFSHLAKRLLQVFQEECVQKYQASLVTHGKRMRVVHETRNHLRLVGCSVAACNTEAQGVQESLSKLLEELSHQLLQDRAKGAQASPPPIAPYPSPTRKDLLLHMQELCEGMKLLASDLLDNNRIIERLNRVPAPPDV

[5] = molecular target: Ribosomal protein S6 kinase alpha-3 (Homo sapiens) (UniProt P51812); assay: Inhibition of human recombinant RSK2 at 15 nM related to control ULK1
[6] = molecular target: T2, Testis-specific serine/threonine-protein kinase 2 (Homo sapiens) (UniProt Q96PF2); assay: Inhibition of human recombinant TSSK2 at 15 nM related to control ULK1
T2 sequence (whole entry): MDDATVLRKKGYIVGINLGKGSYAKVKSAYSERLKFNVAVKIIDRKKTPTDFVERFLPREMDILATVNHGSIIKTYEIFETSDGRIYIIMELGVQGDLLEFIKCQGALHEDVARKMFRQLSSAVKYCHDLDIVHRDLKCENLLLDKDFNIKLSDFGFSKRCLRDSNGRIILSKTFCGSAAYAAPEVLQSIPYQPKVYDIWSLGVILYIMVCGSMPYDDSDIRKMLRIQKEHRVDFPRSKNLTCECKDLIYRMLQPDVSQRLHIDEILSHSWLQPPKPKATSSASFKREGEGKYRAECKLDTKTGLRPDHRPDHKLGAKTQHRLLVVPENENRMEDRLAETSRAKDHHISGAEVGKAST

[7] = molecular target: MAP/microtubule affinity-regulating kinase 3 (Homo sapiens) (UniProt P27448); assay: Inhibition of human recombinant MARK3 at 500 nM in presence of ATP by radiometric assay relative to control
[8] = molecular target: T3, Serine/threonine-protein kinase NLK (Homo sapiens) (UniProt Q9UBE8); assay: Inhibition of human recombinant NLK at 500 nM in presence of ATP by radiometric assay relative to control
T3 sequence (whole entry): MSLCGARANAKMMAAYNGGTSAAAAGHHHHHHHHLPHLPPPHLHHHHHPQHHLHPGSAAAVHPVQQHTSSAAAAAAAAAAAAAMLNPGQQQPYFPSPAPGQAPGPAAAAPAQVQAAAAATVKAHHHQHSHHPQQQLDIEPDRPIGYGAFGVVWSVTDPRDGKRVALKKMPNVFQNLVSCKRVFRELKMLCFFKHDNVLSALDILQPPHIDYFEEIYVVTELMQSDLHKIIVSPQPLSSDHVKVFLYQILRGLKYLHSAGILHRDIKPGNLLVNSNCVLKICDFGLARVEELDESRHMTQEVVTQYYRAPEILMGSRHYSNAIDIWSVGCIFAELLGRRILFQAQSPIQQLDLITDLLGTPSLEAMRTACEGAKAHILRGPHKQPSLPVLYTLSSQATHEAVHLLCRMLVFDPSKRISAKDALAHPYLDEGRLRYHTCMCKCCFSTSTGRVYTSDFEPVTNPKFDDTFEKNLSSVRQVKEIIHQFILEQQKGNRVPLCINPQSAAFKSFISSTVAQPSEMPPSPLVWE

[9] = molecular target: T4, Serine/threonine-protein kinase DCLK3 (Homo sapiens) (UniProt Q9C098); assay: Inhibition of human recombinant DCAMKL3 at 500 nM related to control ULK1
T4 sequence (whole entry): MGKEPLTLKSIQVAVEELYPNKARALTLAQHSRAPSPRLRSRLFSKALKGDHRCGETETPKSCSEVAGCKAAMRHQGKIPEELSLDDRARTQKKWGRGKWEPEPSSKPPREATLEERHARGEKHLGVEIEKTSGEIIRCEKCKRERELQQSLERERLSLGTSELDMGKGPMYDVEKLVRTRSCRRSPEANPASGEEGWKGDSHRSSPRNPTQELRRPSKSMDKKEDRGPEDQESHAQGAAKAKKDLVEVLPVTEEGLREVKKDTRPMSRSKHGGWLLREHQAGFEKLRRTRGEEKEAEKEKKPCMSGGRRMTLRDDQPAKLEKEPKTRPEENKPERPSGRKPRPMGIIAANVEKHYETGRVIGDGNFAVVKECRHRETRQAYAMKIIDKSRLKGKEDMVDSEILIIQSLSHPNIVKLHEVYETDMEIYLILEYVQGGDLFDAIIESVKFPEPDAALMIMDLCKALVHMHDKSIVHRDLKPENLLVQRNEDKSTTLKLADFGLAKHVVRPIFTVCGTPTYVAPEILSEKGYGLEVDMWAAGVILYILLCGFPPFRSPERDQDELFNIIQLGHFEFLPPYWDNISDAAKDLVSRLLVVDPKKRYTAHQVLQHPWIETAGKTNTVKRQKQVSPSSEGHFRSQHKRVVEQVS

[10] = molecular target: Protein kinase C eta type (Homo sapiens) (UniProt P24723); assay: Inhibition of human recombinant PKCH at 500 nM related to control ULK1

Rho-associated protein kinase 1 (Homo sapiens), sequence (Q13464 2-1354 limits assumed): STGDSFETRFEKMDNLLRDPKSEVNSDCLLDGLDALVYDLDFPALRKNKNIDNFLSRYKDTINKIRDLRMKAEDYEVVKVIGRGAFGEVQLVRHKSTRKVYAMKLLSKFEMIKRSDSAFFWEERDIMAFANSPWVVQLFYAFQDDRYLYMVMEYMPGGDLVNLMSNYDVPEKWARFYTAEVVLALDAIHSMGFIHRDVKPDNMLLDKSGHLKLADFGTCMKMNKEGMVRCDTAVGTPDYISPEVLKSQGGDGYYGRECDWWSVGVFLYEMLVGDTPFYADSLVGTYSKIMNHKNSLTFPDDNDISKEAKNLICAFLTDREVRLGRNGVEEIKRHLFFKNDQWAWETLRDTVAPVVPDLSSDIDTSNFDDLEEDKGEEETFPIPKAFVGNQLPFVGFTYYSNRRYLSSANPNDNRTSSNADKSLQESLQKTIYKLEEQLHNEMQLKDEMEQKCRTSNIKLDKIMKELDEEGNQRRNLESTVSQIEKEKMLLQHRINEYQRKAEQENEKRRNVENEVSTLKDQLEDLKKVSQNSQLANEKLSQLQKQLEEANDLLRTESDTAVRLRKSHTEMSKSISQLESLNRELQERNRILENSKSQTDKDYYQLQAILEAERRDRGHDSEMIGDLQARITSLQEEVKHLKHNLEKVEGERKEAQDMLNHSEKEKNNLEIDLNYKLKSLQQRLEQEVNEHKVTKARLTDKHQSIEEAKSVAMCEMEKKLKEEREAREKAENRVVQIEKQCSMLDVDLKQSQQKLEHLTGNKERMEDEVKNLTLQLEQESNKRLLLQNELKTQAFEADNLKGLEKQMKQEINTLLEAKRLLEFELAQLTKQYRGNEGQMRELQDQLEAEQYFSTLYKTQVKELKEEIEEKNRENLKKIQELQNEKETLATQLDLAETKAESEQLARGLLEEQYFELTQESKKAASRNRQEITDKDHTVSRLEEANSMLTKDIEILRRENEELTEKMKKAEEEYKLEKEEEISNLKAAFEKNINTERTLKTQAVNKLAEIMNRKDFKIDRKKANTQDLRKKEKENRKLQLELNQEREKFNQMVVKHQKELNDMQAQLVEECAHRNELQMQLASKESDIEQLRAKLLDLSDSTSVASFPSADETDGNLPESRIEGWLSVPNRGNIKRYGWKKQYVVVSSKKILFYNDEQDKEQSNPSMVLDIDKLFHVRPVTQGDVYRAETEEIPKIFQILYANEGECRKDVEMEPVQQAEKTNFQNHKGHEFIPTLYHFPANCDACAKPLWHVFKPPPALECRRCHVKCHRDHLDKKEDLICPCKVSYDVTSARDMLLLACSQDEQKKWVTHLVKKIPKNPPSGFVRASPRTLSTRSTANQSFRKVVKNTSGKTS
RAC-beta serine/threonine-protein kinase (Homo sapiens), sequence (P31751 whole entry): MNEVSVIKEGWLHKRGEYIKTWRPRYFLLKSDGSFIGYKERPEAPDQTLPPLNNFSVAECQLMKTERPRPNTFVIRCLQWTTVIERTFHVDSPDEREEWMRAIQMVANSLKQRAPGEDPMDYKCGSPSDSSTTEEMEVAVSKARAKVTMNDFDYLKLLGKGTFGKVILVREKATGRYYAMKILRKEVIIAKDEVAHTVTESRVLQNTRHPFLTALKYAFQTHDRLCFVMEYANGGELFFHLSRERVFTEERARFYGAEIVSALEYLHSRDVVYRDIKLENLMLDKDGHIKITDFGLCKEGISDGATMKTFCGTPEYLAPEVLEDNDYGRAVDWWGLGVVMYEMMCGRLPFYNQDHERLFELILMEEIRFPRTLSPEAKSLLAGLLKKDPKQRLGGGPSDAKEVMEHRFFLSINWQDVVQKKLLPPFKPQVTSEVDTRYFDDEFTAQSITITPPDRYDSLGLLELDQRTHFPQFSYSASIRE
Misshapen-like kinase 1 (Homo sapiens), sequence (Q8N4C8 whole entry, looked up): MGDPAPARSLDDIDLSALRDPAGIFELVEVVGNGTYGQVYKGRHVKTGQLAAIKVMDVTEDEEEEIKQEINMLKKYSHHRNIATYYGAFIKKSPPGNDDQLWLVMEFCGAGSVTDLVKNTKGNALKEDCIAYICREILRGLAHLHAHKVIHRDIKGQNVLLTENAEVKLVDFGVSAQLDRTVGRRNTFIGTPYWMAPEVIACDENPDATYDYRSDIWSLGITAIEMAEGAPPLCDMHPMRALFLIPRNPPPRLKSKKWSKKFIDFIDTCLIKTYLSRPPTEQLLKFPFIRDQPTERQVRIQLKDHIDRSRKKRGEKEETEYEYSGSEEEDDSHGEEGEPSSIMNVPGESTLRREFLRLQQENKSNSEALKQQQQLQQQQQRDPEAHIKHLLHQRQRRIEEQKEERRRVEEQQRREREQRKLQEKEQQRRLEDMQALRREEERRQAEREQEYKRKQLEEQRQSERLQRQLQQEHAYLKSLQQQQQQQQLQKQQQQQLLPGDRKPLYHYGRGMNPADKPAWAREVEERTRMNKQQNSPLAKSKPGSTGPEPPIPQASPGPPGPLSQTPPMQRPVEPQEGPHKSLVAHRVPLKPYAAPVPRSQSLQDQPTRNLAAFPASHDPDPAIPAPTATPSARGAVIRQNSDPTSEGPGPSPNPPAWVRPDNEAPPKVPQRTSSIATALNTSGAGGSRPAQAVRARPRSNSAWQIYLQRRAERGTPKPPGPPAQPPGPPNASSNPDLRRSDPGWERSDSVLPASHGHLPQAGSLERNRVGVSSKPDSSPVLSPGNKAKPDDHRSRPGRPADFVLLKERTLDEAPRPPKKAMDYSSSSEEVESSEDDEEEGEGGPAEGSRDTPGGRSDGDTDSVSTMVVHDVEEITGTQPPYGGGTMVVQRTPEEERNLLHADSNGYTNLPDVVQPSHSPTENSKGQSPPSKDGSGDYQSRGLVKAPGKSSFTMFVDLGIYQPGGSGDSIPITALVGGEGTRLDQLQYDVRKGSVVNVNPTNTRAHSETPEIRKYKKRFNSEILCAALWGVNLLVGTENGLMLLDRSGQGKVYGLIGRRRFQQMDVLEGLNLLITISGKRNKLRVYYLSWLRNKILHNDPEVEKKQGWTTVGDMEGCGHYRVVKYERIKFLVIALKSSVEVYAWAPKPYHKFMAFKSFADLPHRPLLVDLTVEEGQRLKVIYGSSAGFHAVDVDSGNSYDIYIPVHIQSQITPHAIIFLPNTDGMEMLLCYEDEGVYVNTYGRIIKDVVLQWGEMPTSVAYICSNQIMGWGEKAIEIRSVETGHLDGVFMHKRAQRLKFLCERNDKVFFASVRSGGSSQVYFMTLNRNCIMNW
MAP/microtubule affinity-regulating kinase 3 (Homo sapiens), sequence (P27448 whole entry, looked up): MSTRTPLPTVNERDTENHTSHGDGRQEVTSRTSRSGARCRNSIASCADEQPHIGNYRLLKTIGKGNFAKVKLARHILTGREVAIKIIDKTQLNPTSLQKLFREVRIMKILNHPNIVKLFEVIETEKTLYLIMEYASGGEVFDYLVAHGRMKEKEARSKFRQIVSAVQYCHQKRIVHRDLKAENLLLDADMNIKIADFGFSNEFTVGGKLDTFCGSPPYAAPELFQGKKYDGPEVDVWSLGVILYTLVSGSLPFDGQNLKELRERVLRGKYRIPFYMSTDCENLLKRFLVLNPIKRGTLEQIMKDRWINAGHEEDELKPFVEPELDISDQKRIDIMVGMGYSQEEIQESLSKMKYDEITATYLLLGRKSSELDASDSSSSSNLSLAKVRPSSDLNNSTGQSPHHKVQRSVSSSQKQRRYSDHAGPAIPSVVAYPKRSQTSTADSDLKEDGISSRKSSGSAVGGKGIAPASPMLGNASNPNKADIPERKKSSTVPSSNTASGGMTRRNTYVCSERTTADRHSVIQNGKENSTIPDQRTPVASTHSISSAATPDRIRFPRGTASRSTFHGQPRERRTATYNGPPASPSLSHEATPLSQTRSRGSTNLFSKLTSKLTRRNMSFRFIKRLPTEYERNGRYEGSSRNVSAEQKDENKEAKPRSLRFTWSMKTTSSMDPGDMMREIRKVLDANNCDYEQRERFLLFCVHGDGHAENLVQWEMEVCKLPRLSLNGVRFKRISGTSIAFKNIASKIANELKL
Ribosomal protein S6 kinase alpha-3 (Homo sapiens), sequence (P51812 whole entry): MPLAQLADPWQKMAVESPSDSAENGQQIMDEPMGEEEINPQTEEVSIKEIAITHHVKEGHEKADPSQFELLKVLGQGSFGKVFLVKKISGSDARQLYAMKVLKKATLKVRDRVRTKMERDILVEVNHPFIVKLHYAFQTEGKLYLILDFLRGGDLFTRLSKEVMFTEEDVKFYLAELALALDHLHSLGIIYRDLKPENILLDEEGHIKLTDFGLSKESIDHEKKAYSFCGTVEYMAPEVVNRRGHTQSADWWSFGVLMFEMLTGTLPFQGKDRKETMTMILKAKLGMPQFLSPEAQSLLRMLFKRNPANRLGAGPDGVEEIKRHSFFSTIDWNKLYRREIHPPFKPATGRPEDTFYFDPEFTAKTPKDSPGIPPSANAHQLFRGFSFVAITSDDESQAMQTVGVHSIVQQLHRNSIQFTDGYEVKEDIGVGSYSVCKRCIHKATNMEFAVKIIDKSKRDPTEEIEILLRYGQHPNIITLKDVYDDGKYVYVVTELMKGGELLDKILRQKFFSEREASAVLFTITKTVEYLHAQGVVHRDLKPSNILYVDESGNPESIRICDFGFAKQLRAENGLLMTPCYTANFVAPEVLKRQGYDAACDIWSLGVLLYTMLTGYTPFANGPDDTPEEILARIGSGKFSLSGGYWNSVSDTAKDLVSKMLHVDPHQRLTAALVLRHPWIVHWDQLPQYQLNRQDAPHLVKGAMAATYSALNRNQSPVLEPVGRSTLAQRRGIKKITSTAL

O=C(N[C@@H](C1CC1)C(F)(F)F)c1cc(-c2cnn3cc(-c4ccc(F)cc4)cnc23)cs1
inhibition [1]: 10% | inhibition [2]: 0% | fold change (FC) [3]: 0.1

CC(C)[C@H](NC(=O)c1cc(-c2cnn3cc(-c4ccc(OCCN5CCCCC5)cc4)cnc23)cs1)C(F)(F)F
inhibition [4]: 75% | fold change (FC) [5]: 0 | fold change (FC) [6]: 0.01

CNC(=O)c1ccccc1Oc1nc(Nc2cc(OC)c(OC)c(OC)c2)ncc1Br
inhibition [7]: 45% | inhibition [8]: 4% | fold change (FC) [9]: 0 | fold change (FC) [10]: 0.09
